Experimental findings from ChEMBL document CHEMBL1154037, “In vivo targeting of tumor-associated carbonic anhydrases using acetazolamide derivatives” (Bioorg Med Chem Lett, 2009) are described below.

Active and inactive are the calls of the source. The calls are words filed in the database; no cut-off is given here.

Series [1] relates to Mus musculus. Kind of series: Toxicity in human SK-RC-52 cells xenografted BALB/c nu/nu mouse assessed as effect on body weight at 25 mg/kg, ip. It is filed as organism-based. As to conditions: in vivo. The arrangement: dose 25 mg/kg, route intraperitoneal. For orientation: In xenograft studies the graft and the host belong to different species.
For series [2], the system named is LS174T. Kind of series: Antitumor activity against human LS 174T cells xenografted BALB/c nu/nu mouse assessed as inhibition of tumor growth at 25 mg/kg, ip. It is filed as functional, organism-based. Also on record: dose 25 mg/kg. An outline of the steps:
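Balb/c nude mice with subcutaneous LS174T human colorectal xenografts, dosed i.p. at 25 mg/kg/day. Vehicle controls received saline containing 15% (v/v) DMSO i.v. Tumor growth was followed as mean tumor volume ± SE, n = 5 per group. Body weight was also tracked as % of day-1 weight.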

The target of series [3] is T1, Carbonic anhydrase 9 (Homo sapiens, UniProt Q16790). Kind of series: Inhibition of human CA9 catalytic domain using 4-nitrophenylacetate substrate by colorimetry. An outline of the steps: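 CA IX esterase activity was measured colorimetrically via conversion of 4-nitrophenylacetate and reported as Ki. Line 15 was run in the presence of 10 µM mouse serum albumin.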

A further series has as its system Intestine. Kind of series: Drug uptake in human LS 174T cells xenografted BALB/c nu/nu mouse intestine at 1.26 umol, iv after 1 hr. As to conditions: in vivo. It is filed as ADME, organism-based, LS174T. A digest of the protocol:
(§1)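 Balb/c nu/nu mice carried subcutaneous LS174T tumors of about 500 mg. They received 680 µg (1.26 µmol) of fluorescent compound in the tail vein and were sacrificed 1 h or 2 h later. Fluorescence microscopy was done on 10 µm sections of tumor, muscle, heart, lung, intestine, spleen, kidney and liver. Exposures were 900 ms (1 h) and 1100 ms (2 h).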

The test system of another series is Liver. Kind of series: Drug uptake in human LS 174T cells xenografted BALB/c nu/nu mouse liver at 1.26 umol, iv after 1 hr. The format is ADME, organism-based, LS174T. As to conditions: in vivo. An outline of the steps:
as §1

The subject of series [4] is Mus musculus. As to the kind of experiment: Drug uptake in human LS 174T cells xenografted BALB/c nu/nu mouse at 1.26 umol, iv after 2 hrs. The format is ADME, organism-based, LS174T. The following applies: in vivo. An outline of the steps:
as §1

Series [5] in a line: Drug uptake in human LS 174T cells assessed as increase in fluorescence intensity at 3 uM by FACS method relative to untreated control. It is filed as ADME, cell-based. The following applies: ls174t. An outline of the steps:
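LS174T cells were incubated with fluorescein-labelled compound at 0.26 or 3 µM and analysed by flow cytometry in the FITC channel. Mean fluorescence was compared with unstained cells. Free FAM served as a dye control, and polyclonal anti-CA IX staining confirmed antigen presence.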
In general terms: In flow cytometry, cells or beads pass a laser one at a time.

For series [6], the system named is Mus musculus. Kind of series: Drug uptake in human LS 174T cells xenografted BALB/c nu/nu mouse at 1.26 umol, iv after 1 hr. It is filed as ADME, organism-based, LS174T. As to conditions: in vivo. A digest of the protocol:
as §1

In the next series the test system is Kidney. Kind of series: Drug uptake in human LS 174T cells xenografted BALB/c nu/nu mouse kidney at 1.26 umol, iv after 1 hr. The format is ADME, organism-based, LS174T. As to conditions: in vivo. An outline of the steps: as §1
In series [7] the test system is Mus musculus. Kind of series: Toxicity in human SK-RC-52 cells xenografted BALB/c nu/nu mouse assessed as effect on body weight at 20 mg/kg, ip. It is filed as organism-based. The arrangement: dose 20 mg/kg, route intraperitoneal. The following applies: in vivo.
The test system of series [8] is Homo sapiens. As to the kind of experiment: Antitumor activity against human SK-RC-52 cells xenografted BALB/c nu/nu mouse assessed as inhibition of tumor growth at 20 mg/kg, ip. The format is functional, organism-based. The arrangement: dose 20 mg/kg.
For a further series, the target named is Albumin (Homo sapiens, UniProt P02768). As to the kind of experiment: Binding affinity to HSA by isothermal titration calorimetry. It is filed as ADME. On the technique in general: ITC needs no label: the signal is the heat of the interaction.
Series [9] concerns LS174T. As to the kind of experiment: Antitumor activity against human LS 174T cells xenografted BALB/c nu/nu mouse assessed as inhibition of tumor growth at 340 ug, iv administered as 5 weekly injection schedule for 2 consecutive weeks. It is filed as functional, organism-based. An outline of the steps: (§2)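 Subcutaneous xenografts in Balb/c nude mice, n = 5 per group. Dosing was 340 µg (17 mg/kg, 0.5 µmol) per injection i.v. Vehicle was saline with 15% (v/v) DMSO, and controls received vehicle alone. Read-out was tumor volume over time, given as mean ± SE.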

In series [10] the test system is Blood. Kind of series: Drug level in human SK-RC-52 cells xenografted BALB/c nu/nu mouse blood at 0.5 umol. iv. The format is ADME, cell-based. The following applies: read-out: Drug uptake. An outline of the steps: (§3)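 A bolus i.v. injection of 340 µg (0.5 µmol) was given to tumor-bearing mice. Blood concentration was estimated immediately at the end of the bolus injection.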

Series [11] has as its system Blood. As to the kind of experiment: Drug level in human LS 174T cells xenografted BALB/c nu/nu mouse blood at 0.5 umol. iv. The following applies: in vivo, read-out: Drug uptake. The format is ADME, cell-based, LS174T. A digest of the protocol:
as §3

Series [12] relates to Mus musculus. As to the kind of experiment: Toxicity in human SK-RC-52 cells xenografted BALB/c nu/nu mouse assessed as effect on body weight at 340 ug, iv administered as 5 weekly injection schedule for 3 consecutive weeks. The format is organism-based. As to conditions: in vivo. A digest of the protocol: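 SK-RC-52 xenografted Balb/c nude mice, n = 5, given 340 µg (17 mg/kg) per injection i.v. in saline with 15% (v/v) DMSO. Body weight was monitored during therapy and expressed as % of body weight on day 1 of treatment.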

Series [13] has as its target T1, Carbonic anhydrase 9. Kind of series: Binding affinity to human CA9 catalytic domain by isothermal titration calorimetry.
The subject of series [14] is Homo sapiens. Kind of series: Antitumor activity against human SK-RC-52 cells xenografted BALB/c nu/nu mouse assessed as inhibition of tumor growth at 340 ug, iv administered as 5 weekly injection schedule for 3 consecutive weeks. It is filed as functional, organism-based. A digest of the protocol:
as §2

A word on the Ki: it is a dissociation constant, usually derived from enzyme kinetics or from competition with a known ligand. Higher therefore signals weaker binding. By Kd is commonly meant a measure of binding affinity in units of concentration. Low values mean tighter binding, high ones weaker binding.

Albumin, sequence (P02768 whole entry): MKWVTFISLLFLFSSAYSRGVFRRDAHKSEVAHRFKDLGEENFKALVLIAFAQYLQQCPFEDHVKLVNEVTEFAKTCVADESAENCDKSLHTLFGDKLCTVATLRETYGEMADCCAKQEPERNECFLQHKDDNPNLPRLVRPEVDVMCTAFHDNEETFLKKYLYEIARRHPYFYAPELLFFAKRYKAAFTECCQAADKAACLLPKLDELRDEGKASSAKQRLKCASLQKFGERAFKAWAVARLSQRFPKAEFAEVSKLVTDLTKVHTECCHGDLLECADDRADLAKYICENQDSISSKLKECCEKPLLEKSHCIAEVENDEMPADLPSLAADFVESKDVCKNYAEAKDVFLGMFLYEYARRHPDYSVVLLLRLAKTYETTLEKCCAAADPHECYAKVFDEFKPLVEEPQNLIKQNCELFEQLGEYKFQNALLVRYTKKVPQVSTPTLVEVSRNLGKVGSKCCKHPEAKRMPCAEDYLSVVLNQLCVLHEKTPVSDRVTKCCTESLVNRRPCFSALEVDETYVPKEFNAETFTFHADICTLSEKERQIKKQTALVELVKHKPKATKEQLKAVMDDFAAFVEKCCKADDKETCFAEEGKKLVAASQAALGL

Take `O=c1[nH]cc(F)c(=O)[nH]1` [FLUOROURACIL]: the Activity result in the series with Mus musculus [1] was “Toxic”. The result with LS174T [2] was Active.

Turning to `NS(=O)(=O)c1nnc(NC(=O)c2ccc(-c3c4ccc(=O)cc-4oc4cc(O)ccc34)c(C(=O)O)c2)s1`, the Ki on Carbonic anhydrase 9 [3] was determined as 220 nM. Also, the Drug uptake entry in the series with Intestine, in the series on Liver, in the series with Mus musculus [4], in the series on Mus musculus [6] and with Kidney was “Active” each time. The “fold change (FC)” value in [5] is on record as > 10.

Turning to `CCN(CC)CCNC(=O)c1c(C)[nH]c(/C=C2\C(=O)Nc3ccc(F)cc32)c1C` [SUNITINIB], the Activity result with Mus musculus [7] was “Non-toxic”. Moreover, the outcome in the series on Homo sapiens [8] was Active.

Take `NS(=O)(=O)c1nnc(NC(=O)CCC(=O)NC(CCCCNC(=O)CCCc2ccc(I)cc2)C(=O)O)s1` (stereo not drawn): the Kd on Albumin is 820 nM; at Carbonic anhydrase 9 [13] it was 3.2 nM. Also, the result in the series on LS174T [9] was inactive. Besides, the concentration in the series with Blood [10] and in the series on Blood [11] was 250 µM throughout. For the same compound, the Activity entry with Mus musculus [12] is “Non-toxic”. Further, the outcome with Homo sapiens [14] was Active.
